Results taken from ChEMBL document CHEMBL4406874, “One-pot synthesis of novel tert-butyl-4-substituted phenyl-1H-1,2,3-triazolo piperazine/piperidine carboxylates, potential GPR119 agonists” (Bioorg Med Chem Lett, 2019).

Target: T1, Glucose-dependent insulinotropic receptor (Homo sapiens, UniProt Q8TDV5)
T1 sequence (Q8TDV5 whole entry): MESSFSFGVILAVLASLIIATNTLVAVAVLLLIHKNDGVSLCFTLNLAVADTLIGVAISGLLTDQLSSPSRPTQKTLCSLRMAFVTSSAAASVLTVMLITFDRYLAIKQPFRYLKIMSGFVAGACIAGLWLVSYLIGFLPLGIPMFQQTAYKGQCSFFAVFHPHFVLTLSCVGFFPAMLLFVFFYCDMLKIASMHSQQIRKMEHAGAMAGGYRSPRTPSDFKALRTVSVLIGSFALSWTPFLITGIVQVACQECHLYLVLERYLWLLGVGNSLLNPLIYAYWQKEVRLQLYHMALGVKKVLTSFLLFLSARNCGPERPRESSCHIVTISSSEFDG
Experiment: Agonist activity at recombinant human GPR119 expressed in HEK293 cells after 24 hrs by steady-glo luciferase assay
Assay type: cell-based
Outline: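 HEK-293 cells stably carrying GPR119 plus a CRE-luciferase reporter, seeded at 10,000 cells/well and cultured 24 h before compound addition at 0.1 nM to 1mM. DMSO served as negative control and AR231453 as reference agonist. Luciferase signal was read after a further 24 h as a surrogate for cAMP elevation.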

EC50 [nM] | SMILES
8.78 | CC(C)(C)OC(=O)N1CCN(C(=O)c2cn(-c3ccc(C(F)(F)F)cc3Cl)nn2)CC1
14 | CC(C)(C)OC(=O)N1CCC(OC(=O)c2cn(-c3ccc(S(C)(=O)=O)cc3F)nn2)CC1
7.12 | CC(C)(C)OC(=O)N1CCN(C(=O)c2cn(-c3nc4ccccc4s3)nn2)CC1
12.3 | CC(C)(C)OC(=O)N1CCC(OC(=O)c2cn(-c3ccc(Cl)c(C(F)(F)F)c3)nn2)CC1
12.4 | CC(C)(C)OC(=O)N1CCN(C(=O)c2cn(-c3ccc(S(C)(=O)=O)cc3F)nn2)CC1
8.17 | CC(C)(C)OC(=O)N1CCC(OC(=O)c2cn(-c3nc4ccccc4s3)nn2)CC1

More lines, now with the values behind:

SMILES | EC50 [nM]
CC(C)(C)OC(=O)N1CCN(C(=O)c2cn(-c3ccc(C#N)cc3F)nn2)CC1 | 4.21
CC(C)(C)OC(=O)N1CCN(C(=O)c2cn(-c3ccc(S(C)(=O)=O)cc3)nn2)CC1 | 3.12
CC(C)(C)OC(=O)N1CCN(C(=O)c2cn(-c3ccc(Cl)c(C(F)(F)F)c3)nn2)CC1 | 12.3
CC(C)(C)OC(=O)N1CCN(C(=O)c2cn(-c3ccc(C(F)(F)F)cc3)nn2)CC1 | 13.6
CC(C)(C)OC(=O)N1CCC(OC(=O)c2cn(-c3ccc(C(F)(F)F)cc3Cl)nn2)CC1 | 11.1
CC(C)(C)OC(=O)N1CCC(OC(=O)c2cn(-c3ccc(S(C)(=O)=O)cc3)nn2)CC1 | 3.67
CC(C)(C)OC(=O)N1CCC(OC(=O)c2cn(-c3ccc(C#N)cc3F)nn2)CC1 | 3.59
CC(C)(C)OC(=O)N1CCC(OC(=O)c2cn(-c3ccc(C(F)(F)F)cc3)nn2)CC1 | 10.4
CC(C)c1noc(C2CCN(c3ncnc(Nc4ccc(S(C)(=O)=O)cc4F)c3[N+](=O)[O-])CC2)n1 | 4.78
